Data published in ChEMBL document CHEMBL4304827, “Design, synthesis and evaluation of structurally diverse chrysin-chromene-spirooxindole hybrids as anticancer agents” (Bioorg Med Chem, 2019).

Tests used:
A549 = assay: Antiproliferative activity against human A549 cells assessed as reduction in cell proliferation incubated for 48 hrs by MTT assay; format: functional, cell-based; details: A549, 48 h
Method in brief: (§1)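 Log-phase cells were plated at 5 × 10^3/well in RPMI-1640 with 10% FBS and cultured 24 h. Compounds were added at graded concentrations (DMSO <0.1%) for 48 h. MTT (5 mg/mL) was added for about 4 h, formazan was dissolved in DMSO and A490 was read. IC50 was calculated from ≥3 independent experiments and reported as mean ± SD. Chrysin served as positive control.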

K562 = assay: Antiproliferative activity against human K562 cells assessed as reduction in cell proliferation incubated for 48 hrs by MTT assay; format: functional, cell-based; details: K562, 48 h; method in brief: as §1
NCI-H1299 = assay: Antiproliferative activity against human H1299 cells assessed as reduction in cell proliferation incubated for 48 hrs by MTT assay; format: functional, cell-based; details: NCI-H1299, 48 h; method in brief: as §1
PC-3 = assay: Antiproliferative activity against human PC3 cells assessed as reduction in cell proliferation incubated for 48 hrs by MTT assay; format: functional, cell-based; details: PC-3, 48 h; method in brief: as §1
MRC5 = assay: Cytotoxicity against human MRC5 cells assessed as reduction in cell proliferation incubated for 48 hrs by MTT assay; format: cell-based; details: MRC5, 48 h; method in brief: as §1

Row | SMILES | IC50 (A549) | IC50 (K562) | IC50 (NCI-H1299) | IC50 (PC-3) | IC50 (MRC5)
1 | N#CC1=C(N)Oc2cc3oc(-c4ccccc4)cc(=O)c3c(O)c2C12C(=O)N(Cc1ccccc1)c1c(Cl)cccc12 (stereo not given) | > 50 µM | 47.8 µM | > 50 µM | > 50 µM | –
2 | CCN1C(=O)C2(C(C#N)=C(N)Oc3cc4oc(-c5ccc(OC)cc5OC)cc(=O)c4c(O)c32)c2cc(Cl)ccc21 (stereo not given) | > 50 µM | 8.45 µM | > 50 µM | > 50 µM | –
3 | CCN1C(=O)C2(C(C#N)=C(N)Oc3cc4oc(-c5ccccc5)cc(=O)c4c(O)c32)c2cc(C)ccc21 (stereo not given) | > 50 µM | > 50 µM | > 50 µM | > 50 µM | –
4 | CCN1C(=O)C2(C(C#N)=C(N)Oc3cc4oc(-c5ccccc5)cc(=O)c4c(O)c32)c2cccc(C)c21 (stereo not given) | > 50 µM | > 50 µM | > 50 µM | > 50 µM | –
5 | N#CC1=C(N)Oc2cc3oc(-c4ccccc4)cc(=O)c3c(O)c2C12C(=O)Nc1cc(Cl)ccc12 (stereo not given) | 8.47 µM | 9.25 µM | 16.6 µM | 25.7 µM | –
6 | CC(C)(C)OC(=O)CN1C(=O)C2(C(C#N)=C(N)Oc3cc4oc(-c5ccccc5)cc(=O)c4c(O)c32)c2ccccc21 (stereo not given) | > 50 µM | > 50 µM | > 50 µM | > 50 µM | –
7 | CN1C(=O)C2(C(C#N)=C(N)Oc3cc4oc(-c5ccccc5)cc(=O)c4c(O)c32)c2cccc(Cl)c21 (stereo not given) | > 50 µM | 41.4 µM | > 50 µM | > 50 µM | –
8 | N#CC1=C(N)Oc2cc3oc(-c4ccccc4)cc(=O)c3c(O)c2C12C(=O)N(c1ccccc1)c1ccccc12 (stereo not given) | > 50 µM | > 50 µM | > 50 µM | > 50 µM | –
9 | COc1ccc(-c2cc(=O)c3c(O)c4c(cc3o2)OC(N)=C(C#N)C42C(=O)N(Cc3ccccc3)c3ccccc32)c(OC)c1 (stereo not given) | > 50 µM | > 50 µM | > 50 µM | > 50 µM | –
10 | N#CC1=C(N)Oc2cc3oc(-c4ccccc4)cc(=O)c3c(O)c2C12C(=O)Nc1ccccc12 (stereo not given) | 37.6 µM | 36.4 µM | > 50 µM | > 50 µM | –
11 | CN1C(=O)C2(C(C#N)=C(N)Oc3cc4oc(-c5ccccc5)cc(=O)c4c(O)c32)c2ccccc21 (stereo not given) | > 50 µM | > 50 µM | > 50 µM | > 50 µM | –

Further lines, with some results ahead:

Row | IC50 (A549) | IC50 (K562) | IC50 (NCI-H1299) | IC50 (PC-3) | SMILES | IC50 (MRC5)
12 | > 50 µM | > 50 µM | > 50 µM | > 50 µM | N#CC1=C(N)Oc2cc3oc(-c4ccccc4)cc(=O)c3c(O)c2C12C(=O)N(Cc1ccccc1)c1ccc(F)cc12 (stereo not given) | –
13 | > 50 µM | > 50 µM | > 50 µM | > 50 µM | Cc1ccc2c(c1)C1(C(=O)N2Cc2ccccc2)C(C#N)=C(N)Oc2cc3oc(-c4ccccc4)cc(=O)c3c(O)c21 (stereo not given) | –
14 | > 50 µM | 16.1 µM | > 50 µM | > 50 µM | CCN1C(=O)C2(C(C#N)=C(N)Oc3cc4oc(-c5ccc(OC)cc5OC)cc(=O)c4c(O)c32)c2cc(Br)ccc21 (stereo not given) | –
15 | > 50 µM | > 50 µM | > 50 µM | > 50 µM | Cc1cccc2c1N(Cc1ccccc1)C(=O)C21C(C#N)=C(N)Oc2cc3oc(-c4ccccc4)cc(=O)c3c(O)c21 (stereo not given) | –
16 | > 50 µM | 36.3 µM | > 50 µM | > 50 µM | N#CC1=C(N)Oc2cc3oc(-c4ccccc4)cc(=O)c3c(O)c2C12C(=O)N(Cc1ccccc1)c1ccc(Cl)cc12 (stereo not given) | –
17 | > 50 µM | > 50 µM | > 50 µM | > 50 µM | Cc1ccc2c(c1)C1(C(=O)N2)C(C#N)=C(N)Oc2cc3oc(-c4ccccc4)cc(=O)c3c(O)c21 (stereo not given) | –
18 | > 50 µM | > 50 µM | > 50 µM | > 50 µM | COc1ccc2c(c1)C1(C(=O)N2Cc2ccccc2)C(C#N)=C(N)Oc2cc3oc(-c4ccccc4)cc(=O)c3c(O)c21 (stereo not given) | –
19 | > 50 µM | > 50 µM | > 50 µM | > 50 µM | Cc1ccc2c(c1)C1(C(=O)N2Cc2ccccc2)C(C#N)=C(N)Oc2cc3oc(-c4ccccc4F)cc(=O)c3c(O)c21 (stereo not given) | –
20 | 9.34 µM | 8.7 µM | 14.4 µM | 24.8 µM | N#CC1=C(N)Oc2cc3oc(-c4ccccc4)cc(=O)c3c(O)c2C12C(=O)Nc1cc(Br)ccc12 (stereo not given) | –
21 | > 50 µM | 36.4 µM | > 50 µM | > 50 µM | N#CC1=C(N)Oc2cc3oc(-c4ccccc4)cc(=O)c3c(O)c2C12C(=O)N(Cc1ccccc1)c1ccc(Br)cc12 (stereo not given) | –
22 | > 50 µM | 37.5 µM | > 50 µM | > 50 µM | N#CC1=C(N)Oc2cc3oc(-c4ccccc4)cc(=O)c3c(O)c2C12C(=O)Nc1c(Cl)cccc12 (stereo not given) | –
23 | > 50 µM | 12.2 µM | > 50 µM | > 50 µM | COc1ccc(-c2cc(=O)c3c(O)c4c(cc3o2)OC(N)=C(C#N)C42C(=O)N(C)c3ccc(C)cc32)c(OC)c1 (stereo not given) | –
24 | > 50 µM | > 50 µM | > 50 µM | > 50 µM | O=c1cc(-c2ccccc2)oc2cc(O)cc(O)c12 [CHRYSIN] | > 100 µM
25 | 4.72 µM | 4.34 µM | 11.2 µM | 21.4 µM | CN1C(=O)C2(C(C#N)=C(N)Oc3cc4oc(-c5ccccc5)cc(=O)c4c(O)c32)c2cc(Cl)ccc21 (stereo not given) | –
26 | 7.06 µM | 5.87 µM | 10.2 µM | > 50 µM | Cc1ccc2c(c1)C1(C(=O)N2C)C(C#N)=C(N)Oc2cc3oc(-c4ccccc4)cc(=O)c3c(O)c21 (stereo not given) | –
